NR2E3 ag-1: activates human NR2E3 receptor. AID 602229. CHO-S Gal4-NCOR/VP16-NR2E3 two-hybrid, luciferase. 360,000 compounds, 0.35% hits. inhibition of corepressor binding, % at 3.98 µM;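 active means inhibition above the mean of all tested compounds plus 3 SD, cut at about 70% in these data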;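 further: 0% = DMSO with NR2E3 transfected cells and 100% = cells lacking NR2E3 construct; higher means lower luciferase signal from less NR2E3 corepressor binding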
Target sequence (Q9Y5X4 whole entry, looked up, the tested form may be a part): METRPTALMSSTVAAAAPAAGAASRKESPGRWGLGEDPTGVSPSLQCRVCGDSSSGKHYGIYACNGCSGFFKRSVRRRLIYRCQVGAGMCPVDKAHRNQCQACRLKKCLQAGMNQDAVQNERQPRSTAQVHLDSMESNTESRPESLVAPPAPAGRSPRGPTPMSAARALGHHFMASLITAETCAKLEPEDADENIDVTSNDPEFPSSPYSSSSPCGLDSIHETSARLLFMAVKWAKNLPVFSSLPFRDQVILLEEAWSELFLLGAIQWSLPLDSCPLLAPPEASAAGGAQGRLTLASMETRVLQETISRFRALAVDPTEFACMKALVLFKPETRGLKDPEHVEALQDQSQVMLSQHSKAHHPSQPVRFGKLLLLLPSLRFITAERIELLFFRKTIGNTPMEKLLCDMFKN
NR2E3 ag-2: activates human photoreceptor nuclear receptor NR2E3; Q9Y5X4; GST-NR2E3/biotin-RetCOR TR-FRET, 1536-well; inhibition of corepressor binding, % at 4.78 µM; 320,000 compounds, 0.12% hits; AID 2300;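 active means percent inhibition above the cutoff of mean plus 3 SD of all tested compounds, set per screening campaign, cut at about 20% in these data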;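 further: 0% = DMSO wells and 100% = biotin wells as full block of FRET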
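Test system – NR2E3–RetCOR corepressor complex · Quantity – NR2E3 fusion 1.35 nM · Buffer or medium – Tris pH 7.5 · Incubation – Compound–protein incubation for 5 h at 4 °C · Technique – TR-FRET, Eu(K)-anti-GST donor, streptavidin-D2 acceptor, ex 340, em 617/671 nm · Evaluation – percent inhibition of 671/617 nm emission ratio versus biotin and DMSO controls · Plate – 1536-well format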
SMARCA2 activ: activators of SMARCA2 function; MG213 cells, MMTV-luciferase reporter, dexamethasone, overnight; activation, % at 9.1 µM; 370,000 compounds, 1% hits; AID 652017; in the data active means activation above about 7.8%;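 further: 0% = vehicle wells and 100% = reference activator wells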
NR2F2 inh: NR2F2 (human) inhibition, primary screen; 370,000 compounds, 0.7% hits; P24468; inhibition, % at 8.6 µM; HEK293T NGFI-A luciferase reporter, luminescence;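 active means inhibition above a per-plate cutoff, mean inhibition of test wells between control levels plus 3 SD, cut at about 38% in these data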;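 further: cells cotransfected with COUP-TFII expression vector driving the NGFI-A reporter; 0% = median of COUP-TF2 test wells and 100% = reporter-only cells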
GalR3 antagonist: blocks the human galanin receptor 3 | O60755 | HEK293 GalR3-CNG cAMP membrane potential fluorescence; galR3 body fused to GalR1 C-terminus | inhibition, % at 3 µM | 360,000 compounds, 0.44% hits;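 active means inhibition above the screen-wide average plus 3 SD, cut at about 13% in these data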;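 further: forskolin and galanin both at EC90 stimulate the cells; cAMP rise reported by CNG channel membrane potential dye signal; 0% = forskolin plus galanin with DMSO and 100% = forskolin alone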
SMARCA2 act conf: confirmation of SMARCA2 (BRM) function activators; shares compounds with SMARCA2 activ; MG213 cells, MMTV-luciferase with dexamethasone, luminescence, overnight; MG213 cells expressing E1A, Rb sequestered; DMSO wells 0%, reference activator 100%; activation, % at 9.1 µM; 3,500 compounds, 30% hits; AID 652260;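 active means activation above its plate's cutoff, the mean activation of tested wells plus 3 SD, cut at about 7.9% in these data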
VP16 Luc act: activates GAL4-VP16 luciferase, flagging SMARCA2 activator hits; shares compounds with SMARCA2 activ; HEK293 GAL4-VP16 pG5luc reporter, luciferase luminescence; scaled: DMSO wells 0%, SAHA wells 100%; activation, % at 9.1 µM; 3,500 compounds, 41% hits;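 active means activation above the solvent-only control well mean plus 3 SD, averaged across control plates, cut at about 5.2% in these data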
* hit, by the source's call; / = no result given. The list is not random: actives were taken first. Their share in the collection is about 2.2%.

SMILES | NR2E3 ag-1 | NR2E3 ag-2 | SMARCA2 activ | NR2F2 inh | GalR3 antagonist | SMARCA2 act conf | VP16 Luc act
COc1cccc(N2CCN(CC(=O)NCc3cccc(OC)c3OC)CC2)c1 | / | / | -5.7 | 2.3 | / | / | /
O=C(Nc1cccc(-c2ccc(N3CCOCC3)nn2)c1)c1ccccc1Cl | -90.8 | -1.1 | 10.7* | -30.4 | 1.4 | 14.3* | 10.2*
CC1(C(=O)OCC(=O)Nc2ccc3ccccc3c2)CC1(Cl)Cl (stereo not drawn) | 11.0 | -0.3 | 8.5* | -23.5 | -7.4 | 6.0 | 6.3*
Cc1ccc(/C=N/NC(=O)c2ccccn2)o1 | -82.6 | 2.4 | 10.8* | -6.7 | 0.2 | 4.8 | 4.0
CC1=C/C(=N\OS(=O)(=O)c2ccccc2)C(C)=CC1=O | 34.2 | -1.4 | / | / | / | / | /
COc1cccc(-c2onc3ccc(C(C)=O)cc23)c1 | -98.4 | -2.4 | 8.4* | -18.6 | -10.8 | 5.7 | 2.0
CCCCC(=O)Nc1ccc2c(c1)nc1n2CCSC1 | -76.5 | 0.2 | 8.1* | -39.8 | -3.5 | 8.0* | 5.8*
Cc1sc2nc(SCC(=O)Nc3ccc(Cl)c(C(=O)O)c3)[nH]c(=O)c2c1C | -78.3 | / | 8.8* | -40.0 | -2.6 | 9.2* | 8.9*
CSc1ccccc1C(=O)Nc1cc(C)cc(C)c1 | -17.6 | -2.0 | 9.3* | -2.3 | -2.9 | 4.6 | 0.6
COc1ccc(-c2c(Cc3ccccc3)nc(NC(=O)c3ccccc3F)n2C)cc1 | / | / | -0.4 | 2.5 | / | / | /
Cc1cc(C)n2nc(-c3ccccc3)cc2n1 | -96.0 | 2.3 | 2.5 | -54.1 | -2.5 | / | /
CCC(C)NC(=O)c1cccc(OCc2c(C)noc2C)c1 (stereo not drawn) | -1.2 | 5.0 | -0.3 | -12.4 | -2.8 | / | /
COc1ccc(C(=O)Cc2nnc(C)s2)cc1 | -24.9 | -2.8 | 9.1* | -22.5 | -12.2 | 5.9 | 11.6*
O=S(=O)(Nc1nc2ccccc2nc1NCC1CCCO1)c1ccccc1 (stereo not drawn) | 0.6 | 0.2 | 1.7 | 8.9 | 2.6 | / | /
COC(=O)c1cccc(Oc2cccc(C(F)(F)F)c2)n1 | 16.1 | -0.2 | 11.0* | 5.8 | -2.9 | 1.7 | 2.2
COc1ccc(OC)c(-n2c(-c3cc(-c4ccccc4)n[nH]3)n[nH]c2=S)c1 | -15.5 | 0.6 | -3.2 | 2.1 | -2.6 | / | /
COc1ccc(-c2nnn3c2Cn2c4ccccc4c(=O)n2[C@@H](C)C3)cc1 | / | / | -0.2 | 5.2 | / | / | /
Cc1[nH]c2ccccc2c1CC(=O)Nc1ccc(Nc2cccnc2)c(-c2cc(C(F)(F)F)cc(C(F)(F)F)c2)c1 | / | / | -2.8 | 11.0 | -8.8 | / | /
COc1ccc(Cc2c(-c3ccccc3)nc3ccc(C)cn23)c(C)c1 | / | / | 9.2* | -32.6 | -7.0 | 4.1 | 4.7
COc1ccc(NC(=O)CN(C)C(=O)c2cccc(S(=O)(=O)N3CCN(Cc4ccccc4)CC3)c2)cc1 | 24.7 | 5.0 | / | / | / | / | /
CC(=O)OCc1ccccc1Sc1ccccc1C(=O)NCc1ccccc1 | -6.6 | -3.1 | 10.4* | -43.4 | 0.9 | 1.3 | 0.5
CCc1ccc(C(=O)Cn2ncc(Cl)c(Cl)c2=O)cc1 | 29.1 | 18.7 | 16.9* | 9.2 | -3.7 | -15.9 | 4.1
COc1cc2ccccc2cc1C(=O)NC1CCCC1 | -34.9 | / | 3.7 | -20.0 | -3.5 | / | /
COc1ccc(-c2csc3nc(C)n(-n4cccc4)c(=O)c23)cc1OC | 5.4 | 4.8 | 9.1* | 3.1 | 2.5 | -1.8 | 1.9
Nc1ncnc2nc(SCc3ccc(Cl)cc3Cl)[nH]c12 | -16.1 | -0.8 | 0.5 | -0.4 | -0.2 | / | /
CCCCOCCCNC(=O)C[C@H]1C[C@@]2(C(=O)OC)C(=C[C@H](C(C)(C)C)O[C@@H]2C)N(Cc2ccco2)C1=O | / | / | -4.7 | -3.6 | / | / | /
COc1cc2nc(N(C)C)nc(N)c2cc1OC | -20.5 | -1.6 | 13.3* | -30.4 | -3.2 | 27.7* | -0.4
CCOC(=O)NC(=O)/C(C#N)=C\Nc1ccc(Cl)cc1Cl | -51.6 | -3.1 | 9.0* | -44.6 | -4.6 | 1.0 | 7.9*
O=C1C(=Cc2ccc(F)cc2)Cc2ccccc21 | -16.5 | / | 4.5 | -12.0 | -8.8 | / | /
COc1ccc(CNC(=O)CSc2nnnn2C)cc1OC | -4.2 | -1.5 | 8.5* | 9.6 | -2.6 | 2.1 | 0.8

Assay outcomes as filed in PubChem BioAssay.
